# Measured values collected from several papers.
# Lines come from different studies, so protocols differ.
# Target: Maternal embryonic leucine zipper kinase (MELK, Homo sapiens, UniProt Q14680)
Compound,test,system,setting,measurement,value
Nc1ncnc2occ(-c3ccc(NC(=O)Nc4cc(C(F)(F)F)ccc4F)cc3)c12,"cell-free assay, inhibitor",,20 µM,remaining signal,8.1%
O=C(Nc1cnn(-c2csc(C(=O)NC3COC3)c2)c1)Nc1ccccc1Cl,"enzyme activity, inhibitor",,5 µM,remaining activity,48.7%
CNC(=O)c1cc(Oc2ccc(NC(=O)Nc3ccc(Cl)c(C(F)(F)F)c3)cc2)ccn1,"enzyme activity, inhibitor",,0.3 µM,inhibition,4%
N#Cc1ccc(Nc2ccc3[nH]c(=O)[nH]c3c2)c(Cl)c1,"cell-free assay, competition with immobilised ligand",,1 µM,remaining binding,95%
COc1cc2ncnc(Nc3ccc(F)c(Cl)c3)c2cc1OCCCN1CCOCC1,cell-free assay,,0.5 µM,remaining signal,77.7%
C[C@H](c1cccc(C#N)c1)n1cc(Cl)cc(C(N)=O)c1=N,"cell-free assay, competition with immobilised ligand",,1 µM,remaining binding,74%
Oc1cccc(-c2nc(N3CCOCC3)c3oc4ncccc4c3n2)c1,"enzyme activity, inhibitor",,10 µM,remaining activity,104%
COc1cc(Nc2cnc(C#N)c(O[C@H](C)CN(C)C)n2)ncc1-c1cnn(C)c1,"enzyme activity, inhibitor, radiometric",,1 µM,remaining activity,109%
Cc1ccc(C(=O)Nc2ccc(CN3CCN(C)CC3)c(C(F)(F)F)c2)cc1C#Cc1cnc2cccnn12,"enzyme activity, inhibitor",,23.5 nM,remaining activity,61%
COc1cc(-c2cc(-c3ccc(N4CCNCC4)cc3)cnc2C)cc(OC)c1OC,"enzyme activity, inhibitor",,1 µM,inhibition,8%
COc1cc2c(Nc3ccc(Br)cc3F)ncnc2cc1OCC1CCN(C)CC1,cell-free assay,,0.5 µM,remaining signal,94.4%
CCN1CCN(Cc2ccc(NC(=O)c3ccc(C)c(/C=C/c4cnc5[nH]ccc5c4OC)c3)cc2C(F)(F)F)CC1,"target engagement in cells, inhibitor, chemoproteomics",A-375,50 nM,inhibition,-10.4%
Cc1cnc(NC2CCOCC2)nc1-n1cnc(C(=O)NC(CN)c2cc(F)cc(Cl)c2)c1 (centres unmarked),"enzyme activity, inhibitor, radiometric",,1 µM,remaining activity,49%
CN(C)C(=O)Cn1cc(-c2nc([C@@](C)(c3ccc(-c4cnc(N)nc4)cc3)C3CC3)no2)cn1,"cell-free assay, competition with immobilised ligand",,1 µM,remaining binding,87%
Cc1ncc([N+](=O)[O-])n1C(=NO)c1ccccc1C(F)(F)F,"enzyme activity, inhibitor",,10 µM,inhibition,13.9%
Cc1sc(C(=O)NC2COC2)cc1-n1cc(NC(=O)Nc2c(F)cccc2Cl)cn1,"enzyme activity, inhibitor",,10 µM,remaining activity,103%
CCN(CC)c1ccc(C2=NNC(=O)CC2C)cc1[N+](=O)[O-] (centres unmarked),"enzyme activity, inhibitor",,10 µM,remaining activity,92%
CN(c1ncccc1CNc1nc(Nc2ccc3c(c2)CC(=O)N3)ncc1C(F)(F)F)S(C)(=O)=O,"enzyme activity, inhibitor",,1 µM,inhibition,90.4%
COc1cc(-c2cn(C3CCc4c(F)cccc4N(CC(F)(F)F)C3=O)nn2)ccc1-n1cnc(C)c1 (centres unmarked),"cell-free assay, competition with immobilised ligand",,1 µM,remaining binding,100%
CC(C)(C)c1nc2c3cc[nH]c(=O)c3c3cc(F)ccc3c2[nH]1,cell-free assay,,0.5 µM,remaining signal,5.23%
CN(C)CC#Cc1ccc(OCCCc2sc(N3CCc4cccc(C(=O)Nc5nc6ccccc6s5)c4C3)nc2C(=O)O)c(F)c1,"cell-free assay, competition with immobilised ligand",,1 µM,remaining binding,78%
Cc1ccc(Nc2nccc(N(C)c3ccc4c(C)n(C)nc4c3)n2)cc1S(N)(=O)=O,"enzyme activity, inhibitor",,0.3 µM,inhibition,7%
CC(=O)Nc1c(C(C)=O)c(=O)n(C)c2nc(-c3ccc(Cl)cc3Cl)c(-c3ccc(Cl)cc3)cc12,"cell-free assay, competition with immobilised ligand",,1 µM,remaining binding,100%
CC(C)(C)C(=O)c1sc(NC2CCCCC2)nc1N,"enzyme activity, inhibitor",,10 µM,remaining activity,89%
COc1cc2ncnc(Nc3ccc(Oc4ccccc4)c(C)c3C)c2cc1OC,"enzyme activity, inhibitor",,1 µM,inhibition,10%
CC/C(=N\NC(=O)NCc1cccc(O)c1)c1ccc(O)c(C)c1O,"enzyme activity, inhibitor",,0.1 µM,inhibition,0.7%
CC(C)(C)c1nc2c(s1)c1nc(N)ncc1c1ccc(NS(=O)(=O)c3c(F)cccc3F)c(F)c12,"enzyme activity, inhibitor, radiometric",,1 µM,remaining activity,41%
O=C1NC(=O)c2cc(Nc3ccc(F)cc3)c(Nc3ccc(F)cc3)cc21,cell-free assay,,0.5 µM,remaining signal,92%
CNC(=O)Nc1ccc2c(c1)[C@@]1(CC2)OC(=O)N(CC(=O)N(Cc2ccc(F)cc2)[C@@H](C)C(F)(F)F)C1=O,"cell-free assay, competition with immobilised ligand",,1 µM,remaining binding,100%
FC(F)(F)Oc1cccc(-c2cnc3ccc(-c4ccncc4)nn23)c1,"enzyme activity, inhibitor, radiometric",,5 µM,activity vs control,77%
Cc1noc([C@H]2C[C@@H](c3ccc(C(F)(F)F)cc3)CN(C(=O)N3CCS(=O)(=O)C3)C2)n1,"cell-free assay, competition with immobilised ligand",,1 µM,remaining binding,100%
CCN(CC)CCNC(=O)c1c(C)[nH]c(/C=C2\C(=O)Nc3ccc(F)cc32)c1C,"enzyme activity, inhibitor",,10 µM,inhibition,99%
